Yeast eIF2B – modulators of yeast eIF2B activity. S. cerevisiae eIF2B-epsilon R284H, GCN4-lacZ luminescence. inhibition, % at 25 µM (by protocol). 0.91% of 27,000 active. AID 688;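 active means mutant luminescence inhibited past about 50% while wild type luminescence and mutant growth stay under set limits, limit read from the data; inconclusive means mutant versus wild type luminescence inhibition gap past a set limit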
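Material: yeast eIF2B-epsilon R284H mutant carrying GCN4–beta-galactosidase fusion. Medium: YPD yeast growth medium. Incubation: 16 h growth with compound at 30 °C, 90 min Beta-Glo step. Signal: Beta-Glo luminescence plus absorbance at 595 nm. Evaluation: % inhibition of reporter signal and growth versus controls. Doses: 25 µM single dose.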
Yeast tox – Inhibits yeast growth, turbidity readout; S. cerevisiae wild-type growth, A595 turbidity, 16 h; growth inhibition, % at 25 µM (by protocol); 0.3% of 30,000 active; AID 685;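 active means mutant and wild-type yeast strains alike exhibit over 30% growth inhibition; inconclusive means a strain exceeds 50% while the second remains under 30%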
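System – wild-type and eIF2Bepsilon-R284H mutant S. cerevisiae, screened separately · Measured by – absorbance at 595 nm (turbidity) · Timing – 16 h compound exposure during growth at 30 °C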
Hits are given with their value; n = inactive; u = inconclusive; x = not tested or not shown. Only some compounds are listed: those with a hit (about 1.1% of all), similar ones and a draw of the others.

SMILES | Yeast eIF2B | Yeast tox
CCSc1nnc(NC(=O)c2ccccn2)s1 | n | 66
O=C1CC(O)(C(F)(F)F)Oc2c1ccc1ccccc21 (stereo not drawn) | n | n
c1ccc(N(c2ccccc2)c2nc(N3CCCC3)nc(-n3ccnc3)n2)cc1 | n | n
Clc1cccc(-c2nn3c(COc4ccccc4)nnc3s2)c1 | 56 | n
CC(=O)/C(C(=N)N1CCN(c2cccc(Cl)c2)CC1)=C(\C)O | 61 | x
Cc1cc2ncc(C(=O)Nc3ccccc3)c(C)n2n1 | 52 | n
CC(C)=CC(=O)Nc1ccc2c(c1)OCO2 | 54 | n
Brc1cnn(-c2nc(N3CCOCC3)nc(N3CCOCC3)n2)c1 | 52 | n
COc1ccc2[nH]c(=O)c(CN(Cc3nnnn3Cc3ccccc3)CC3CCCO3)cc2c1 (stereo not drawn) | n | n
CC1=CC(=O)C=C(C)C1=NOS(=O)(=O)c1ccccc1 | x | 77
CCOc1ccc(NC(=O)CC2CC(C)(C)OC2=O)cc1 (stereo not drawn) | n | n
Cc1cccc(C)c1NC(=O)CSc1nnc(CCCCCNC(=O)OC(C)(C)C)o1 | n | n
CCCOc1ccc(N2C(=O)CC(NCc3ccncc3)C2=O)cc1 (stereo not drawn) | n | n
COc1ccc(CC(=O)Nc2ccc(S(=O)(=O)Nc3cc(C)on3)cc2)cc1 | n | n
Cc1ccc(C)c(N2CCN(S(=O)(=O)c3ccc4[nH]c(=O)c(=O)[nH]c4c3)CC2)c1 | 57 | n
Cc1cccc(-n2c(C)nc3c(cnn3-c3ccc(F)cc3)c2=O)c1 | n | n
CCn1c(=O)cc(OCC(=O)N(C)C2CCCCC2)c2ccccc21 | n | n
COc1ccccc1-c1noc(CCC(=O)Nc2ccccc2Cl)n1 | n | n
O=C(NCc1cccnc1)c1cc(S(=O)(=O)N2CCCCC2)ccc1Cl | n | n
Cc1ccc(CSCC(=O)Nc2ccc3c(c2)OCO3)cc1 | x | n
O=C1CCC([N+](=O)[O-])C(c2ccc(Cl)cc2Cl)N1 (stereo not drawn) | n | n
Clc1ccc(-c2nn3c(-c4cccc(Cl)c4)nnc3s2)cc1 | n | n
COc1ccc(S(=O)(=O)NCC(=O)N(CC(=O)NCC2CCCO2)c2c(C)cccc2C)cc1 (stereo not drawn) | n | n
CCCCNC(=O)OC1CCS(=O)(=O)C1 (stereo not drawn) | 55 | n
Cc1ccc(C)c(N2CCN(S(=O)(=O)c3ccc4c(c3)CCC(=O)N4)CC2)c1 | n | n
SMILES | Yeast eIF2B | Yeast tox
COc1ccc(CC(=O)N2CC(C)CC(C)C2)cc1 (stereo not drawn) | x | n
CCC(C)(C)n1nnnc1CN(Cc1cccs1)Cc1cc2cc(OC)ccc2[nH]c1=O | 64 | n
CC(C)c1nc(-c2c(N)n(C)c(=O)n(C)c2=O)sc1C(=O)C(C)(C)C | n | n
Cc1ccc(NS(=O)(=O)c2ccc(NC(=O)c3ccc(Br)o3)cc2)c(C)c1 | n | n
Cc1cccc(NCN2C(=O)c3ccccc3C2=O)c1 | n | n
CCCC1CC(C)(c2csc(Nc3ccc(OCC)cc3)n2)OC1=O (stereo not drawn) | 54 | n
C=CCNc1nnc(SC2CC(=O)N(c3ccc(OCCC)cc3)C2=O)s1 (stereo not drawn) | n | 60
COc1ccc(S(=O)(=O)N(C)CC(=O)Nc2ccc(C(F)(F)F)cc2)cc1Cl | x | n
Cc1c(C(=O)N2CCN(c3ccccc3F)CC2)sc2nc(-c3ccccc3)cn12 | 60 | n
Brc1cnc(N2CCOCC2)nc1N1CCCCC1 | n | n
Cc1sc2c(c1C)c(=O)n(-c1cccc(C(F)(F)F)c1)c(=O)n2CC(=O)NCc1ccco1 | x | n
Cc1nn2c(C)c(C(=O)Nc3ccccc3)cnc2c1C#N | n | u
O=C(CCCCCN1C(=O)c2ccccc2C1=O)Nc1ccc(F)cc1 | n | n
Cc1c(C(N)=O)sc2nc(-c3ccccc3)cn12 | n | n
COC(=O)c1ccc(NC(=O)CSc2nnc(COc3ccccc3)n2C)cc1 | n | n
COc1ccc(-c2nnn(CC(=O)N(Cc3ccc(F)cc3)C(C(=O)NC3CCCC3)c3ccc(F)cc3)n2)cc1 (stereo not drawn) | 56 | n
Cc1cc(S(=O)(=O)Nc2ccc(F)cc2)c(C)s1 | n | n
O=C(CSc1nc(-c2ccco2)cc(C(F)(F)F)n1)Nc1ccccc1C(F)(F)F | 52 | n
COC(=O)C(CC(=O)c1ccc(Br)cc1)n1ccnc1 (stereo not drawn) | n | 33
O=C(NC1CCCC1)c1ccc(S(=O)(=O)N2CCOCC2)cc1 | x | n
C#CCNc1cc(C)nc2ncnn12 | n | n
CCOC(=O)CSc1nc2c(c(=O)[nH]c(=O)n2C)n1C/C=C(/C)Cl | n | n
CC1=CC(=O)C=C(C)C1=NOC(=O)c1cccc([N+](=O)[O-])c1 | n | n
COc1ccc(CNC(=O)C(c2ccc(C)o2)N(C(=O)c2csnn2)c2ccc(C(C)C)cc2)cc1 (stereo not drawn) | n | n
COC(=O)C1=NN(c2ccc(C)cc2)C2(S1)SC(C(C)=O)=C(C)N2c1ccccc1 (stereo not drawn) | n | n
SMILES | Yeast eIF2B | Yeast tox
CCC1(C)Cc2c(sc3c2c(=O)n(C)c2nnc(SCC(=O)c4ccc(Cl)cc4)n32)CO1 (stereo not drawn) | n | n
O=C1NCC(O)=C1C=NC12CC3CC(CC(C3)C1)C2 | n | n
CCOC(=O)N1CCN(c2nc(N(c3ccccc3)c3ccccc3)nc(-n3ccnc3)n2)CC1 | n | 48
Oc1ccc(N2CCN(C(c3ccccn3)c3nnnn3C3CCCC3)CC2)cc1 (stereo not drawn) | n | n
CCOC(=O)N1CCN(C(=O)COc2cc(=O)n(CC)c3ccccc23)CC1 | 68 | n
O=C(Nc1cccnc1)c1ccccc1Oc1ccccc1 | 64 | n

High-throughput results deposited in PubChem BioAssay by PCMD.
